This passage reports Activity, residual activity and inhibition results from ChEMBL document CHEMBL2424543, “Enantioselective effects of (+)- and (-)-citronellal on animal and plant microtubules” (J Nat Prod, 2013).

Molecules are shown by their SMILES. The source made the active and inactive calls. The calls are words filed in the database; no cut-off is given here.

For experiment [1], the system named is REF52. Briefly: Induction of microtubule depolymerization in rat REF52 cells at 2 uM after 30 mins by fluorescence assay. The experiment is classed as cell-based.
Experiment [2] has as its target Tubulin beta-6 chain (Arabidopsis thaliana) (UniProt P29514). Briefly: Effect on GFP-tagged tubulin beta6 polymerization in Arabidopsis thaliana (L.) Heynh at 25 uM after 10 mins by confocal microscopic analysis.
The test system of experiment [3] is Arabidopsis thaliana. Briefly: Effect on GFP-talin-tagged actin dynamics in Arabidopsis thaliana (L.) Heynh at 25 uM after 10 mins by confocal microscopic analysis. Summed up: (§1)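 GFP-talin (actin marker) Arabidopsis Columbia seedlings were raised on MS medium with 4 days of dark stratification at 4 °C, then grown at 24 °C under a 16/8 h photoperiod. Cotyledons of 7-day-old seedlings were treated with 25 μM for 10 min. Actin fiber organization and dynamics were followed by confocal time-lapse imaging.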

Experiment [4] relates to REF52. The experiment is described as follows: Induction of microtubule depolymerization in rat REF52 cells at 27.5 uM by fluorescence assay. The note with it: TDE = time-dependent effect. The experiment is classed as cell-based.
The target of experiment [5] is Tubulin beta-6 chain (Arabidopsis thaliana) (UniProt P29514). Briefly: Effect on GFP-tagged tubulin beta6 polymerization in Arabidopsis thaliana (L.) Heynh assessed as shorten leading end at 25 uM after 10 mins by confocal microscopic analysis (reference value: 15.43 +/- 5.37 um/min).
Chain of Tubulin beta-6 chain (Arabidopsis thaliana) (P29514 whole entry): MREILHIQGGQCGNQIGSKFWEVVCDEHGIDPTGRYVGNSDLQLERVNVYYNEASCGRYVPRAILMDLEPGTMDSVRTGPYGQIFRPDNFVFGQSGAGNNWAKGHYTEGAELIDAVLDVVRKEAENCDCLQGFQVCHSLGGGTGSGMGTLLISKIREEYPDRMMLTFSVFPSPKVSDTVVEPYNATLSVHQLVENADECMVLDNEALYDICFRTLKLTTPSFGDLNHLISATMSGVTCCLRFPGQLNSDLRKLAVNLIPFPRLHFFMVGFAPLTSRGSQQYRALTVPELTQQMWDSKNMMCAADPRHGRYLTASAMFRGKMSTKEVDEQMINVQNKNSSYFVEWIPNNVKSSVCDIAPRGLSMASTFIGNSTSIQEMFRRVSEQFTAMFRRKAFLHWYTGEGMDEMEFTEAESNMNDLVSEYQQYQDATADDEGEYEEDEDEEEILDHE
The species entered for experiment [6] is Bos taurus. The experiment is described as follows: Inhibition of rhodamine-labeled bovine brain tubulin polymerization assessed as shorter microtubules at 20 uM after 20 mins by fluorescence microscopic analysis relative to control; values are per cent of control.
Experiment [7] deals with REF52. The experiment is described as follows: Induction of microtubule depolymerization in rat REF52 cells assessed as decrease in fluorescence associated with fibers at 27.5 uM incubated for 5 to 30 mins measured after 30 mins relative to control. The experiment is classed as cell-based. Also noted: scale not given: the % may be the effect or the level left.
Experiment [8] relates to HeLa. The experiment is described as follows: Induction of microtubule depolymerization in human HeLa cells at 27.5 uM after 30 mins by fluorescence assay. The experiment is classed as cell-based. Summed up:
(§2)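 HeLa or Ref52 cells were grown in DMEM with 10% fetal calf serum at 37 °C/5% CO2. Compound was dissolved in DMSO and diluted in serum-free DMEM. Cells were permeabilized and fixed in paraformaldehyde/Triton X-100. MTs were immunostained with DM1A plus an Alexa 488 secondary, and actin was stained with Alexa 555-phalloidin. Cells were examined by confocal microscopy.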

Experiment [9] concerns REF52. The experiment is described as follows: Induction of microtubule depolymerization in rat REF52 cells at 27.5 to 55 uM after 30 mins by fluorescence assay relative to control. The experiment is classed as cell-based.
The species named for experiment [10] is Bos taurus. The experiment is described as follows: Inhibition of rhodamine-labeled bovine brain tubulin polymerization assessed as number of microtubules at 20 uM after 20 mins by fluorescence microscopic analysis relative to control; values are per cent of control.
In experiment [11] the test system is REF52. The experiment is described as follows: Effect on actin depolymerization in rat REF52 cells at 27.5 uM after 30 mins by fluorescence assay. The experiment is classed as cell-based. Summed up: as §2
In experiment [12] the test system is Arabidopsis thaliana. Briefly: Effect on GFP-talin-tagged actin organization in Arabidopsis thaliana (L.) Heynh at 25 uM after 10 mins by confocal microscopic analysis. The method, boiled down:
as §1

Experiment [13] deals with Tubulin beta-6 chain (Arabidopsis thaliana) (UniProt P29514). The experiment is described as follows: Effect on GFP-tagged tubulin beta6 polymerization in Arabidopsis thaliana (L.) Heynh assessed as shorten lagging end at 25 uM after 10 mins by confocal microscopic analysis (reference value: 3.57 +/- 2.33 um/min).
Experiment [14] has the same target. Briefly: Effect on GFP-tagged tubulin beta6 polymerization in Arabidopsis thaliana (L.) Heynh assessed as growth of leading end at 25 uM after 10 mins by confocal microscopic analysis (reference value: 5.79 +/- 1.15 um/min).
Experiment [15] shares this target. Briefly: Effect on GFP-tagged tubulin beta6 polymerization in Arabidopsis thaliana (L.) Heynh assessed as growth of lagging end at 25 uM after 10 mins by confocal microscopic analysis (reference value: 3.54 +/- 2.48 um/min).
The subject of experiment [16] is REF52. The experiment is described as follows: Induction of microtubule depolymerization in rat REF52 cells after 30 mins by fluorescence assay. Type of experiment: cell-based.
Experiment [17] relates to REF52. The experiment is described as follows: Induction of microtubule depolymerization in rat REF52 cells at 27.5 uM after 30 mins by fluorescence assay. The experiment is classed as cell-based.
Experiment [18] deals with HeLa. The experiment is described as follows: Effect on actin depolymerization in human HeLa cells at 27.5 uM after 30 mins by fluorescence assay. Type of experiment: cell-based. The method, boiled down:
as §2

The test system of experiment [19] is REF52. Briefly: Effect on actin depolymerization in rat REF52 cells assessed as effect on ratio of soluble to insoluble protein fraction at 0.1 uM after 30 mins by Western blot analysis. The experiment is classed as cell-based. The method, boiled down:
(§3)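 Ref52 rat embryonic fibroblasts grown in DMEM with 10% FCS at 37 °C/5% CO2 and dosed for 30 min in serum-free DMEM. Triton X-100 fractionation: 3 min extraction at room temperature in 50 mM MES pH 6.8 with 2.5 mM EGTA, 5 mM MgCl2 and 0.5% Triton. Equal volumes of soluble and insoluble fractions run on SDS-PAGE. Western blot with anti-tubulin DM1A and anti-actin C4, HRP chemiluminescence, band densitometry. Four independent experiments.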
For orientation: In western blotting, separated proteins are transferred to a membrane and probed.

Experiment [20] deals with REF52. The experiment is described as follows: Induction of microtubule depolymerization in rat REF52 cells assessed as […] in ratio of soluble to insoluble tubulin fraction at 0.1 uM after 30 mins by Western blot analysis. Type of experiment: cell-based. The method, boiled down:
as §3

Experiment [21] relates to REF52. The experiment is described as follows: Induction of microtubule depolymerization in rat REF52 cells at 0.1 uM after 30 mins by fluorescence assay. Type of experiment: cell-based. Summed up: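 Ref52 cells in serum-free DMEM, treated 30 min. Permeabilized with 3% paraformaldehyde and 0.5% Triton X-100, then fixed in 3% paraformaldehyde plus 1% glutaraldehyde, quenched with borohydride. Stained with anti-tubulin DM1A and Alexa 488 secondary, imaged by confocal microscopy. FiberScore gives total fluorescence associated with fibers. Mean ± standard error, Scheffe's test at p < 0.05.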

Experiment [22] concerns REF52. Briefly: Induction of microtubule depolymerization in rat REF52 cells at 6.9 to 13.8 uM after 30 mins by fluorescence assay relative to control. Type of experiment: cell-based.
For experiment [23], the species on record is Bos taurus. The experiment is described as follows: Inhibition of rhodamine-labeled bovine brain tubulin polymerization assessed as number of microtubules at 20 uM after 20 mins by fluorescence microscopic analysis relative to control. The method, boiled down: (§4)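 Purified bovine brain tubulin mixed with rhodamine-tubulin and GTP was polymerized in MRB80 (80 mM PIPES/KOH pH 6.8, 1 mM MgCl2, 1 mM EGTA) plus 6% glycerol, with 20 μM compound or 0.01% DMSO. Incubation was 20 min at 37 °C, stopped with 0.5% glutaraldehyde. MT number and total length were measured by wide-field fluorescence microscopy. Data are average ± SE, compared by Scheffe's test.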

For experiment [24], the species on record is Bos taurus. Briefly: Inhibition of rhodamine-labeled bovine brain tubulin polymerization assessed as shorter microtubules at 20 uM after 20 mins by fluorescence microscopic analysis relative to control. The method, boiled down: as §4
Experiment [25] deals with REF52. Briefly: Induction of microtubule depolymerization in rat REF52 cells at 27.5 uM after 5 to 30 mins by fluorescence assay relative to control. The experiment is classed as cell-based.

Turning to `CC(=O)O[C@H]1C(=O)[C@@]2(C)[C@H]([C@H](OC(=O)c3ccccc3)[C@]3(O)C[C@H](OC(=O)[C@H](O)[C@@H](NC(=O)c4ccccc4)c4ccccc4)C(C)=C1C3(C)C)[C@]1(OC(C)=O)CO[C@@H]1C[C@@H]2O`, the outcome in the experiment with REF52 [1] was Active.

The residual activity is what remains of the control signal, in per cent. For the molecule `CC(C)=CCC[C@@H](C)CC=O`, the outcome (in experiment [2]; in the experiment with HeLa [8]; in the experiment on REF52 [17]) was Active. In addition, the outcome in the experiment on Arabidopsis thaliana [3], with REF52 [11], with Arabidopsis thaliana [12] and in the experiment on HeLa [18] was inactive. The Activity entry with REF52 [4] was “tde”; in [5], 0 um/min; in the experiment on REF52 [7], 20%; in the experiment on REF52 [9] it was 20%; in [13] it was 0 um/min; in experiment [14] it was 0 um/min. Besides, the Activity in experiment [15] is 0 um/min; in the experiment on REF52 [16] it was “Dose-dependent effect”. Moreover, the residual activity in the experiment filed under Bos taurus [6] stood at 30%; in the experiment filed under Bos taurus [10] it was 40%.

Take `COc1cc2c(c(OC)c1OC)-c1ccc(OC)c(=O)cc1[C@@H](NC(C)=O)CC2`: the outcome in the experiment with REF52 [19] was inactive. Besides, the result in the experiment with REF52 [20] and in the experiment on REF52 [21] was Active.

As for `CC(C)=CCC[C@H](C)CC=O`, the result (in [2]; with REF52 [22]; in the experiment with Arabidopsis thaliana [3]; in the experiment with HeLa [8]; with REF52 [11]; in the experiment on Arabidopsis thaliana [12]) was inactive. For the same molecule, the outcome in the experiment with REF52 [17] and in the experiment on HeLa [18] was inactive. The Activity result in the experiment on REF52 [4] was “tde”; in experiment [5], 14.6 um/min; in the experiment with REF52 [9] it was 50%; with REF52 [25], 60%; in experiment [13], 7.48 um/min; in experiment [14], 5.94 um/min. Also, the Activity in [15] was 1.66 um/min; in the experiment with REF52 [16], “Dose-dependent effect”. Besides, the inhibition result in the experiment listed under Bos taurus [23] and in the experiment listed under Bos taurus [24] was “inactive” throughout.

As for `CC[C@]1(O)C[C@@H]2CN(CCc3c([nH]c4ccccc34)[C@@](C(=O)OC)(c3cc4c(cc3OC)N(C)[C@H]3[C@@](O)(C(=O)OC)[C@H](OC(C)=O)[C@]5(CC)C=CCN6CC[C@]43[C@@H]65)C2)C1`, the result in the experiment on REF52 [21] was Active.
